Experiments:
D(2) dopamine receptor [1] = target: T1, D(2) dopamine receptor (Homo sapiens, UniProt P14416); assay: Intrinsic activity against dopamine D 2 receptor; assay type: functional; settings: Cricetulus griseus
How it was run: (§1)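 Membranes from CHO cells stably transfected with D2 receptor. Low-affinity agonist state affinity came from [3H]raclopride displacement with high GTP, and high-affinity state affinity from [3H]U-86170 displacement without GTP.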

D(2) dopamine receptor [2] = target: T1, D(2) dopamine receptor; assay: Compound was tested for agonistic activity against D2 receptor from cloned CHO cells, used [3H]U-86170 as radioligand; assay type: functional, cell-based, Cricetulus griseus
D(2) dopamine receptor [3] = target: T1, D(2) dopamine receptor; assay: Intrinsic activity was Determined; assay type: functional
D(2) dopamine receptor [4] = target: D(2) dopamine receptor (Rattus norvegicus, UniProt P61169); assay: Compound was tested for antagonistic activity against D2 receptor from rat striatum, used [3H]raclopride as radioligand; assay type: functional
[5] = Binding affinity against 5-hydroxytryptamine 1A receptor from bovine hippocampus, used [3H]8-OH-DPAT as radioligand
[6] = Intrinsic activity was 0%of highest possible antagonist.; assay type: functional; how it was run: as §1
[7] = (§2) Intrinsic activity was 100% of highest possible agonist.; assay type: functional; how it was run: as §1
[8] = as §2; assay type: functional; remark: listed apart in the source

T1 sequence (P14416 whole entry): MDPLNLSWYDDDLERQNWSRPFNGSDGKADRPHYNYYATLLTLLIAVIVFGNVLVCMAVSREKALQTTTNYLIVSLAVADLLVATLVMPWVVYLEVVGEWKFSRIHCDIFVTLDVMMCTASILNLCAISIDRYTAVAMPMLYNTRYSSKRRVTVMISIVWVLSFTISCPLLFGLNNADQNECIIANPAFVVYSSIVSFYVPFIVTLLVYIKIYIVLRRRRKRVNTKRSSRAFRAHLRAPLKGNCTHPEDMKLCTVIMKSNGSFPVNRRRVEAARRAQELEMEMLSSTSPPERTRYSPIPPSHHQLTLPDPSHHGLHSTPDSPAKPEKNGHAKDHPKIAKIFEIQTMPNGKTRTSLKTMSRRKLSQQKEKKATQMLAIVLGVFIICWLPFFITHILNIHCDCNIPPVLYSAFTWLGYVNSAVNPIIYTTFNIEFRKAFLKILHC
Sequence of D(2) dopamine receptor (Rattus norvegicus, UniProt P61169) (P61169 whole entry): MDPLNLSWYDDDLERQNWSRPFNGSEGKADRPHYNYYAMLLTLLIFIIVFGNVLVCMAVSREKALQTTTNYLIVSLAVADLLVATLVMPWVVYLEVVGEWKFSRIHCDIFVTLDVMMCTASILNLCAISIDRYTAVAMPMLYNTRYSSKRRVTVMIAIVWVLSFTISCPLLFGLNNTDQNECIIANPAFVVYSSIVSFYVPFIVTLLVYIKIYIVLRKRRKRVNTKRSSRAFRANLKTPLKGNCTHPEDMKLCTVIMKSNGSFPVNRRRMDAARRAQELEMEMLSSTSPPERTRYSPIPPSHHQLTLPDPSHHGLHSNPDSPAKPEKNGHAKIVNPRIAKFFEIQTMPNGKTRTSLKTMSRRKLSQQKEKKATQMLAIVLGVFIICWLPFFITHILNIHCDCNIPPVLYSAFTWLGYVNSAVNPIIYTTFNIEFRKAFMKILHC

| Structure (SMILES) | Intrinsic activity (D(2) dopamine receptor [1]) | Ki (D(2) dopamine receptor [2]) | Ki (D(2) dopamine receptor [4]) | other results |
| --- | --- | --- | --- | --- |
| CCCN1CCC2c3cccc(O)c3CCC21 (racemic; 14a) [listing 1 of 2 here] | 28% | – | – | – |
| C=CCN1CCC2c3cccc(O)c3CCC21 (racemic; 14c) [listing 1 of 2 here] | – | 4.1 nM | – | – |
| CCCN1CC[C@H]2c3c(O)cccc3CC[C@H]21 (single isomer, unassigned) [listing 1 of 2 here] | – | – | – | Intrinsic activity (D(2) dopamine receptor [3]): 0% |
| CCCN1CC[C@H]2Cc3c(O)cccc3CC21 (single isomer, unassigned) | 18% | 917 nM | > 630 nM | – |
| C=CCN1CCC2c3c(O)cccc3CCC21 (racemic) | 13% | – | 25 nM | – |
| C=CCN1CC[C@H]2c3c(cccc3OC)CC[C@H]21 (racemic) [listing 1 of 2 here] | 15% | – | – | – |
| CCCN(CCC)[C@@H]1CCc2c(OC)cccc2[C@@H]1C | 0 | 13 nM | 22 nM | – |
| CCCN(CCC)[C@@H]1Cc2cccc3c2N(C1)C(=O)NC3 (racemic) | 30% | 58 nM | > 1000 nM | – |
| CCCN1CC[C@H]2c3c(O)cccc3CC[C@H]21 (single isomer, unassigned) [listing 2 of 2 here] | – | < 50 nM | – | – |
| C=CCN1CC[C@@H]2c3cccc(OC)c3CC[C@@H]21 | – | – | > 1000 nM | – |
| CCCN1[C@@H](C)C[C@@H]2Cc3cccc(OC)c3C[C@@H]21 | 21% | – | – | Ki [5]: 11 nM |
| C=CCN1CC[C@H]2Cc3c(O)cccc3CC21 (single isomer, unassigned) | 21% | 235 nM | 47 nM | – |
| C=CCN1CC[C@H]2c3c(cccc3OC)CC[C@H]21 [listing 1 of 2 here] | 24% | – | – | – |
| C=CCN1CC[C@H]2c3c(cccc3OC)CC[C@H]21 (single isomer, unassigned) | 17% | – | – | – |
| C=CCN1CC[C@H]2Cc3c(cccc3OC)CC21 (single isomer, unassigned) | – | – | – | Intrinsic activity [6]: 0% |
| C=CCN1CC[C@@H]2c3cccc(O)c3CC[C@@H]21 | 47% | 59 nM | 259 nM | – |
| CCCN1CCC2Cc3c(cccc3OC)C[C@H]21 (mixture of isomers) | 100% | 100 nM | 877 nM | – |
| CN1C[C@@H](NC(=O)C(C)(C)C)CC2c3cccc4[nH]c(Cl)c(c34)C[C@H]21 (some centres undefined) | 0% | 3.6 nM | 0.47 nM | – |
| CCCN1C[C@H](CSC)C[C@@H]2c3cccc4[nH]cc(c34)C[C@H]21 | 66% | – | – | – |

| Structure (SMILES) | Intrinsic activity (D(2) dopamine receptor [1]) | Ki (D(2) dopamine receptor [2]) | Ki (D(2) dopamine receptor [4]) | other results |
| --- | --- | --- | --- | --- |
| C=CCN1CC[C@@H]2Cc3c(cccc3OC)C[C@H]21 | – | – | – | Intrinsic activity [7]: 100% |
| C=CCN1CC[C@H]2c3c(cccc3OC)CC[C@H]21 (racemic) [listing 2 of 2 here] | – | 7 nM | – | – |
| CCCN1CC[C@@H]2Cc3c(O)cccc3C[C@H]21 | 109% | – | – | – |
| CCCN(CCC)[C@@H]1Cc2cccc3nc(O)n(c23)C1 | – | – | – | Intrinsic activity [8]: 91 |
| CCCN1CCC2c3cccc(O)c3CCC21 (racemic; 15a) [listing 1 of 2 here] | – | 218 nM | > 1000 nM | – |
| C=CCN1CCC2Cc3c(O)cccc3C[C@H]21 (mixture of isomers) | 91% | 1.4 nM | 25 nM | – |
| C=CCN1CCC2c3cccc(OC)c3CC[C@H]21 (mixture of isomers) | 0% | – | – | – |
| C=CCN1CC[C@H]2c3cccc(O)c3CC[C@H]21 | 22% | 108 nM | 49 nM | – |
| CCCN(CCC)[C@@H]1Cc2cccc3[nH]c(=O)n(c23)C1 | – | 1.7 nM | 5.4 nM | – |
| C=CCN1CC[C@H]2c3c(O)cccc3CC[C@H]21 (racemic) | – | 153 nM | – | Intrinsic activity (D(2) dopamine receptor [3]): 7% |
| CCCN1CCC2c3cccc(O)c3CCC21 (racemic; 15a) [listing 2 of 2 here] | 1% | – | – | – |
| CCCN1CC[C@H]2c3cccc(OC)c3CC[C@@H]21 (racemic) | – | – | – | Intrinsic activity [6]: 0% |
| CCCN1CC[C@H]2c3c(cccc3OC)CC[C@H]21 [listing 1 of 2 here] | 37% | – | – | – |
| Cc1[nH]c2cccc3c2c1C[C@@H]1C3C[C@H](NC(=O)C(C)(C)C)CN1C (some centres undefined) | 11% | 3.1 nM | – | – |
| CCCN1CC[C@H]2c3c(cccc3OC)CC[C@H]21 (racemic) | – | – | > 1000 nM | – |
| CCCN[C@@H]1CCc2c(OC)cccc2[C@@H]1C | 3% | 14 nM | 179 nM | – |
| C=CCN1CCC2Cc3c(cccc3OC)C[C@H]21 (mixture of isomers) | – | – | > 1000 nM | Intrinsic activity [7]: 100% |
| CCCN1[C@H](C)C[C@@H]2Cc3cccc(OC)c3C[C@@H]21 | – | – | – | Ki [5]: 384 nM |
| C=CCN1CC[C@H]2c3cccc(OC)c3CC[C@H]21 | 0% | – | – | – |

| Structure (SMILES) | Intrinsic activity (D(2) dopamine receptor [1]) | Ki (D(2) dopamine receptor [2]) | Ki (D(2) dopamine receptor [4]) | other results |
| --- | --- | --- | --- | --- |
| C=CCN1CCC2c3cccc(OC)c3CC[C@@H]21 (mixture of isomers) | 0% | – | 99 nM | – |
| CCCN(CCC)[C@@H]1Cc2cccc3nc(S)n(c23)C1 (racemic) | 100% | 0.6 nM | 39 nM | – |
| CCCN1CC[C@H]2c3c(cccc3OC)CC[C@H]21 [listing 2 of 2 here] | – | – | – | Ki [5]: 0.2 nM |
| C=CCN1CCC2c3cccc(O)c3CCC21 (racemic; 15c) [listing 1 of 2 here] | – | 75 nM | 198 nM | – |
| CCCN1CC[C@@H]2Cc3c(cccc3OC)C[C@H]21 | 37% | – | – | – |
| C=CCN1CCC2c3c(cccc3OC)CCC21 (racemic) | 0% | 8.5 nM | – | – |
| C=CCN1CCC2c3cccc(O)c3CCC21 (racemic; 15c) [listing 2 of 2 here] | 29% | – | – | – |
| C=CCN1CCC2c3cccc(O)c3CCC21 (racemic; 14c) [listing 2 of 2 here] | 44% | – | – | – |
| C=CCN1CCC2Cc3c(cccc3OC)CC21 (racemic) | – | – | 429 nM | – |
| CCCN1C[C@H]2c3c(cccc3OC)CC[C@H]21 (racemic) | – | – | 329 nM | – |
| CCCN1CCC2Cc3c(O)cccc3CC21 (racemic) | 61% | 11 nM | 296 nM | – |
| CCCN(CCC)[C@@H]1Cc2cccc3c2N(CC(=O)N3)C1 (racemic) | 70% | – | 28 nM | – |
| CCCN1CC[C@H]2c3c(cccc3OC)CC[C@H]21 (single isomer, unassigned) | – | – | > 1000 nM | – |
| CCCN(CCC)[C@@H]1Cc2cccc3ccc(=O)n(c23)C1 (racemic) | 79% | 3.5 nM | 18.8 nM | – |
| CCCN1CCC2c3cccc(O)c3CCC21 (racemic; 14a) [listing 2 of 2 here] | – | 93 nM | 33 nM | – |
| Oc1cccc2c1CC[C@@H]1NCCC[C@@H]21 (racemic) | 53 | 11 nM | 38 nM | – |
| C=CCN1CC[C@H]2c3c(cccc3OC)CC[C@H]21 [listing 2 of 2 here] | – | 6.7 nM | – | – |
| C=CCN1CC[C@@H]2Cc3c(O)cccc3C[C@H]21 | 106% | – | – | – |
| CCCN1CCC2Cc3c(O)cccc3C[C@H]21 (mixture of isomers) | 79% | 2.4 nM | 17 nM | – |

From ChEMBL document CHEMBL1126679 (J Med Chem, 1993)
